For data set [1], the system named is MCF7. Kind of data set: Cell cycle arrest in estrogen-sensitive human MCF7 cells after 24 hrs using propidium iodide staining by flow cytometry. In kind it is functional, cell-based.
For data set [2], the system named is HeLa. Kind of data set: Cell cycle arrest in non-estrogen-sensitive human HeLa cells after 24 hrs using propidium iodide staining by flow cytometry. In kind it is functional, cell-based.
In a further data set the test system is NCI-H295R. Kind of data set: Growth inhibition of estrogen-sensitive human NCI-H295R cells after 72 hrs by MTT assay. The format is functional. Put shortly: (§1)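 Cells were seeded at 8x10^3 per well and left 18 h at 37 °C, 5% CO2, then exposed 72 h to compound at several concentrations from 10 mM DMSO stocks (final DMSO ≤0.25%). Jurkat, RS4;11 and SEM were grown in RPMI-1640; H295R in DMEM-F12 with 2% FBS plus insulin-transferrin-selenium. Viability read by MTT.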
Background: Tetrazolium dyes change colour on reduction, which living cells bring about.

For another data set, the system named is OVCAR-3. Briefly: Growth inhibition of estrogen-sensitive human OVCAR3 cells after 72 hrs by MTT assay. In kind it is functional. The settings on record: OVCAR-3, 72 h. Put shortly:
as §1

A further data set relates to IGROV-1. Briefly: Growth inhibition of estrogen-sensitive human IGROV1 cells after 72 hrs by MTT assay. The format is functional. To be noted: IGROV-1, 72 h. Put shortly:
as §1

The next data set relates to HT-29. Briefly: Growth inhibition of non-estrogen-sensitive human HT-29 cells after 72 hrs by MTT assay. In kind it is functional. The settings on record: HT-29, 72 h. Put shortly:
as §1

Data set [3] relates to MCF7. Briefly: Growth inhibition of estrogen-sensitive human MCF7 cells after 72 hrs by MTT assay. In kind it is functional. The settings on record: MCF7, 72 h. Put shortly:
as §1

Data set [4] has as its system HeLa. Briefly: Growth inhibition of non-estrogen-sensitive human HeLa cells after 72 hrs by MTT assay. The format is functional. Put shortly: as §1
Another data set deals with Jurkat. Briefly: Growth inhibition of non-estrogen-sensitive human Jurkat cells after 72 hrs by MTT assay. In kind it is functional. Put shortly: as §1
Data set [5] can be described thus: Growth inhibition of non-estrogen-sensitive human SEM cells after 72 hrs by MTT assay. In kind it is functional. An outline of the steps: as §1
A short description of data set [6]: Growth inhibition of non-estrogen-sensitive human RS4:11 cells after 72 hrs by MTT assay. The settings on record: RS4-11, 72 h. The format is functional. Put shortly:
as §1

Data set [7] addresses T1, Aromatase (Homo sapiens, UniProt P11511).
T1 sequence (P11511 whole entry): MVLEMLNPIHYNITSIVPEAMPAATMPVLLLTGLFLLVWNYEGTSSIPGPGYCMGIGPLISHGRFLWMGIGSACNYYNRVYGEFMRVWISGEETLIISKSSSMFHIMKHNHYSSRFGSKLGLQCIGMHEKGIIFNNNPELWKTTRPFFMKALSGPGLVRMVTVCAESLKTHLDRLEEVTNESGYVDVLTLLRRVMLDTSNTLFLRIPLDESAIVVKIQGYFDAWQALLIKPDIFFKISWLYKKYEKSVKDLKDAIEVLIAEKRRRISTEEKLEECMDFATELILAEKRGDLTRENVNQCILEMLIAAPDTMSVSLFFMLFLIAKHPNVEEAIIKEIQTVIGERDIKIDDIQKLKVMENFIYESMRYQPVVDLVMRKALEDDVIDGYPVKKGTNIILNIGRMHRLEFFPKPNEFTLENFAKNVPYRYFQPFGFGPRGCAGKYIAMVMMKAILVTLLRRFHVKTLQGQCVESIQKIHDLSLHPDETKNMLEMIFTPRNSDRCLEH
Briefly: Inhibition of CYP19 in human H295R cells using [1beta-3H(N)]-androst-4-ene-3,17-dione at 5 uM after 24 hrs by tritiated water release assay. The format is cell-based. Put shortly: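 Cells were then incubated 2 h with 0.5 µM [1β-3H(N)]-androst-4-ene-3,17-dione. Read-out is tritiated water release, expressed as % of untreated cells. Means ± SEM of two independent experiments, each in triplicate.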

Data set [8] addresses T1, Aromatase. Kind of data set: Inhibition of aromatase in human H295R cells using [1beta-3H(N)]-androst-4-ene-3,17-dione as substrate assessed as residual activity at 5 uM after 24 hrs by tritiated water release assay.

Calls of active or inactive are those of the source. No cut-off for these calls is given here.

Broadly, the GI50 is the concentration at which growth is held to half of that of the control. Low readings indicate more potent growth inhibition, high ones less potent growth inhibition.

Turning to `N#Cc1ccc(C(c2ccc(C#N)cc2)n2cncn2)cc1` [LETROZOLE], the Activity entry with MCF7 [1] and with HeLa [2] was “inactive” in each case. Besides, the GI50 with NCI-H295R, with OVCAR-3, with IGROV-1, in the data set on HT-29, in the data set with MCF7 [3] and in the data set on HeLa [4] was more than 100 µM throughout. The 50% growth inhibitory concentration (GI50) (with Jurkat; in [5]; in data set [6]) was more than 100 µM each time. For the same compound, the “inhibition (INH)” value against Aromatase [7] is “Active”. Further, on Aromatase [8], the activity at 5 µM worked out at 32%.

Values taken from ChEMBL document CHEMBL2440047, “Design, synthesis, and structure-activity relationships of azolylmethylpyrroloquinolines as nonsteroidal aromatase inhibitors” (J Med Chem, 2013).
